One assay addresses T1, Monoglyceride lipase (Mus musculus, UniProt O35678).
T1 sequence (O35678 whole entry): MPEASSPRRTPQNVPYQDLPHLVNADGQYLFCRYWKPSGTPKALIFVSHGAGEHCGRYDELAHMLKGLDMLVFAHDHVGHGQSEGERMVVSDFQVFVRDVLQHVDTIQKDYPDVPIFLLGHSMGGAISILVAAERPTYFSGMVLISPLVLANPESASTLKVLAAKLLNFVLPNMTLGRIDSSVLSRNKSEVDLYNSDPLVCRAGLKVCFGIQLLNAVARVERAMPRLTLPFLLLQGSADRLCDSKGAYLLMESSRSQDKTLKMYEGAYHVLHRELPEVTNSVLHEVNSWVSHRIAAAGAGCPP
Put plainly: Inhibition of MAGL in mouse brain membrane. Type of assay: cell membranes. The method, boiled down: (§1)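 Mouse brain membrane fraction (Dounce homogenized in PBS pH 7.5, 1,400 × g debris spin, 64,000 × g 45 min pellet, resuspended) at 1 mg/ml in PBS. Inhibitor preincubated 30 min at 37°C, then FP-rhodamine 1 μM final for 30 min at 25°C. SDS-PAGE with in-gel fluorescence scanning. IC50 from fitted integrated band intensities, mean of at least triplicates.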

In assay [1] the target is T2, Monoacylglycerol lipase ABHD6 (Mus musculus, UniProt Q8R2Y0).
T2 sequence (Q8R2Y0 whole entry): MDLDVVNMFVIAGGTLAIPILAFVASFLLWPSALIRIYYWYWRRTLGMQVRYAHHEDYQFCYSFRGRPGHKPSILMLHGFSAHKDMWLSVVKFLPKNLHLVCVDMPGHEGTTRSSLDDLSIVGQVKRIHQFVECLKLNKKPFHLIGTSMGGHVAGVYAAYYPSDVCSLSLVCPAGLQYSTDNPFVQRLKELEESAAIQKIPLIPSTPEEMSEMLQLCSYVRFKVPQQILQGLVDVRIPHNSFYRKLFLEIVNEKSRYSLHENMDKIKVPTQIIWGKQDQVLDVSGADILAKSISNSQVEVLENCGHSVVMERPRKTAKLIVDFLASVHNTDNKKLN
In words: Inhibition of ABHD6 in mouse brain membrane. Type of assay: cell membranes. An outline of the steps: as §1

The target of assay [2] is T3, Fatty-acid amide hydrolase 1 (Mus musculus, UniProt O08914).
T3 sequence (O08914 whole entry): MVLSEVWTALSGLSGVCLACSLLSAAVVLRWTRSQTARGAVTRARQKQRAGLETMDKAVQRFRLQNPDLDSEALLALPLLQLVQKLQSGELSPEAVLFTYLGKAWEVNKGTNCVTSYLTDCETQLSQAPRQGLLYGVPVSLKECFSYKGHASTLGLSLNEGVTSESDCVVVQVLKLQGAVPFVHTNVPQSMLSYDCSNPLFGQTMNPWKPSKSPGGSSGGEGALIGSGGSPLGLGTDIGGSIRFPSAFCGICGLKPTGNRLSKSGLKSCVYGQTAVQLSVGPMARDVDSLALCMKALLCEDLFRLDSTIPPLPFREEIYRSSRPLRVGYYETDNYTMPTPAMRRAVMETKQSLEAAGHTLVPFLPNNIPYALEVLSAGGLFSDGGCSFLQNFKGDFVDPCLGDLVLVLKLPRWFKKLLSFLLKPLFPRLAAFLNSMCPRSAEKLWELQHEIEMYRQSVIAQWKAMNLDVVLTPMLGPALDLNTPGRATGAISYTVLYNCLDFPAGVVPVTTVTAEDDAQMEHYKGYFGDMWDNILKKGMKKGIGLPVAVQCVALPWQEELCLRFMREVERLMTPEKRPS
In words: Inhibition of FAAH in mouse brain membrane. The class given is cell membranes. The method, boiled down:
as §1

Assay [3] has as its target T4, Patatin-like phospholipase domain-containing protein 6 (Mus musculus, UniProt Q3TRM4).
T4 sequence (Q3TRM4 whole entry): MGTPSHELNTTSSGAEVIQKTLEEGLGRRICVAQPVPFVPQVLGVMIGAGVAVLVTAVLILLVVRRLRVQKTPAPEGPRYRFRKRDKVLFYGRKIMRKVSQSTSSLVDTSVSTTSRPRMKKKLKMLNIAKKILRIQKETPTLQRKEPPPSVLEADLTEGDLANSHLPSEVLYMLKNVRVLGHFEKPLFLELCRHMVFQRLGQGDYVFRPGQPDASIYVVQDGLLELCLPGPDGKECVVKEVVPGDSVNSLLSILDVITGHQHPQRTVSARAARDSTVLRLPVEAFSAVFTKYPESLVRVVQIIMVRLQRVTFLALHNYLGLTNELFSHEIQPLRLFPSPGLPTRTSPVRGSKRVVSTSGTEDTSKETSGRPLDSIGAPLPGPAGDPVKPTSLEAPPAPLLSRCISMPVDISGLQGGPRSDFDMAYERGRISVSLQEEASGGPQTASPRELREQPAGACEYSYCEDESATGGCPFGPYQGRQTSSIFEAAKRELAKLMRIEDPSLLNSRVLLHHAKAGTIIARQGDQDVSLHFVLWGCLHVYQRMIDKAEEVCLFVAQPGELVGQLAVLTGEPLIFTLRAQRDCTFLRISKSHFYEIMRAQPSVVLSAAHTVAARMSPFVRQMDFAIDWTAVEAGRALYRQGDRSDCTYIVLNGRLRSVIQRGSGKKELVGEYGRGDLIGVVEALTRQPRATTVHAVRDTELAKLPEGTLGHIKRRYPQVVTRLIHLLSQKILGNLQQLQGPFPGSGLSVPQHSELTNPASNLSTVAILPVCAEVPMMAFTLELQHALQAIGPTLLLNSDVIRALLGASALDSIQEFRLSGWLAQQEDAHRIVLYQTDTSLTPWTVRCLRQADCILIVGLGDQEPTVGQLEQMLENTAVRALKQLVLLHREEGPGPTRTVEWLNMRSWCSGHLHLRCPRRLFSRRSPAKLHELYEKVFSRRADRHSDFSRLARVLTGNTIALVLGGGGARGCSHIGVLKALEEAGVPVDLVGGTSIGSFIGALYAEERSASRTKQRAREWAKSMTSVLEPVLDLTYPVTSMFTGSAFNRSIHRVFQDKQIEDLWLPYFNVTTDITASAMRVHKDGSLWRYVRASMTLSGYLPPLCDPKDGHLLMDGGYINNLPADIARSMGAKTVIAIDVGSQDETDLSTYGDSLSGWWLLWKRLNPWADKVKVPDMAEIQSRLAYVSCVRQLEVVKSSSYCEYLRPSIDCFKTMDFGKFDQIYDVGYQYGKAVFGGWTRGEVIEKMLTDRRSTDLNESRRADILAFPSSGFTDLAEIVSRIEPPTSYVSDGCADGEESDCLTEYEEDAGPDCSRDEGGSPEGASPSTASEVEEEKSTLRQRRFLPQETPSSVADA
Put plainly: Inhibition of NTE in mouse brain membrane. The class given is cell membranes. An outline of the steps: as §1

The species named for a further assay is Mus musculus. In words: Selectivity ratio of IC50 for mouse FAAH to IC50 for mouse MAGL. The method, boiled down:
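Competitive ABPP on mouse brain membrane proteome (Dounce-homogenized in PBS pH 7.5, 64,000 × g pellet, resuspended), diluted to 1 mg/ml in PBS. Inhibitor preincubated 30 min at 37°C, then FP-rhodamine 1 μM final for 30 min at 25°C. SDS-PAGE and in-gel fluorescence scanning. IC50s for FAAH and MAGL come from integrated band intensities, means of ≥3 runs; the ratio is taken from these.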

What is called IC50 is the concentration at which inhibition is half-maximal. The low end stands for higher potency, the high end for lower potency.

Take `O=C(Oc1ccc([N+](=O)[O-])cc1)N1CCN(Cc2ccccc2-c2ccccc2)CC1`: the IC50 on Monoglyceride lipase is 670 nM; in assay [1], 2860 nM; in assay [2], 3570 nM; in assay [3], 330 nM.

As to `O=C(Oc1ccc([N+](=O)[O-])cc1)N1CCN(C(c2ccc(F)cc2)c2ccc(F)cc2)CC1`, the figures for the IC50 (at Monoglyceride lipase; in assay [1]; in assay [2]) were 200 nM, 900 nM and 5410 nM, respectively. In addition, in the assay listed under Mus musculus, the Ratio IC50 was found to be 27.

Turning to `COc1ccc(C(O)(c2ccc(OC)cc2)C2CCN(C(=O)Oc3ccc([N+](=O)[O-])cc3)C2)cc1` (stereo not drawn), the IC50 (at Monoglyceride lipase; in assay [1]; in assay [2]) was above 50000 nM throughout.

As to `CN(C(=O)Oc1ccc([N+](=O)[O-])cc1)C(c1ccccc1)c1ccccc1`, the IC50 (against Monoglyceride lipase; in assay [1]; in assay [2]) was above 50000 nM throughout.

In assay [1], `O=C(Oc1ccc([N+](=O)[O-])cc1)N1CCC(C(O)(c2ccc3c(c2)OCO3)c2ccc3c(c2)OCO3)CC1` yielded an IC50 of 3270 nM.

For the molecule `O=C(Oc1ccc([N+](=O)[O-])cc1)N1CCN(Cc2cc(-c3ccccc3)cs2)CC1`, the IC50 against Monoglyceride lipase turned out to be 10 nM; in assay [1], 1000 nM; in assay [2] it was 280 nM; in assay [3], 890 nM.

On to `CN(C)c1ccc(C(O)(c2ccc(N(C)C)cc2)C2CCN(C(=O)Oc3ccc([N+](=O)[O-])cc3)CC2)cc1`, for which the IC50 against Monoglyceride lipase is 2120 nM; in assay [1] it was 1020 nM; in assay [2], 10500 nM. Also, in the assay listed under Mus musculus, the Ratio IC50 stood at 5.

For `COc1ccc(CN2CCN(C(=O)Oc3ccc([N+](=O)[O-])cc3)CC2)cc1`, the IC50 at Monoglyceride lipase was found to be 1530 nM; in assay [1], 1270 nM; in assay [2], 1050 nM; in assay [3] it was 480 nM.

For the molecule `O=C(Oc1ccc([N+](=O)[O-])cc1)N1CCC2(CC1)OC2(c1ccccc1)c1ccccc1`, the IC50 against Monoglyceride lipase turned out to be 200 nM; in assay [1] it was 380 nM; in assay [2], 5850 nM. The Ratio IC50 in the assay filed under Mus musculus amounted to 29.

With `COc1ccc(C(c2ccc(OC)cc2)C2CCN(C(=O)Oc3ccc([N+](=O)[O-])cc3)CC2)cc1`, the IC50 against Monoglyceride lipase was 73 nM; in assay [1], 550 nM; in assay [2] it was 40100 nM. Moreover, the Ratio IC50 in the assay filed under Mus musculus is 549.

For the molecule `O=C(Oc1ccc([N+](=O)[O-])cc1)N1CCC(C(O)(c2ccc(Cl)cc2)c2ccc(Cl)cc2)CC1`, the IC50 on Monoglyceride lipase turned out to be 1100 nM; in assay [1], 180 nM; in assay [2], 3360 nM. For the same molecule, the Ratio IC50 in the assay filed under Mus musculus worked out at 3.

As to `O=C(Oc1ccc([N+](=O)[O-])cc1)N1CCN(Cc2ccccc2)CC1`, the IC50 against Monoglyceride lipase stood at 900 nM; in assay [1], 740 nM; in assay [2], 930 nM; in assay [3], 610 nM.

As for `O=C(Oc1ccc([N+](=O)[O-])cc1)N1CCN(Cc2ccc(-c3ccccc3)s2)CC1`, the IC50 was found to be 50 nM against Monoglyceride lipase, 220 nM in assay [1], 40 nM in assay [2] and 80 nM in assay [3].

With `COc1ccc(C(O)(c2ccc(OC)c(OC)c2)C2CCN(C(=O)Oc3ccc([N+](=O)[O-])cc3)CC2)cc1OC`, the IC50 against Monoglyceride lipase is 1300 nM; in assay [1] it was 6960 nM; in assay [2], above 50000 nM.

For the molecule `O=C(Oc1ccc([N+](=O)[O-])cc1)N1CCN(Cc2ccc3ccccc3c2)CC1`, the IC50 against Monoglyceride lipase was 70 nM; in assay [1], 150 nM; in assay [2] it was 380 nM; in assay [3] it was 1100 nM.

Regarding `O=C(Oc1ccc([N+](=O)[O-])cc1)N1CCN(Cc2ccc(-c3ccccc3)o2)CC1`, the IC50 is 90 nM at Monoglyceride lipase, 220 nM in assay [1], 20 nM in assay [2] and 250 nM in assay [3].

For the molecule `COc1cccc(C(O)(c2cccc(OC)c2)C2CCN(C(=O)Oc3ccc([N+](=O)[O-])cc3)CC2)c1`, the values for the IC50 (on Monoglyceride lipase; in assay [1]; in assay [2]) were 560 nM, 460 nM and 5830 nM, respectively. Besides, the Ratio IC50 in the assay filed under Mus musculus came out at 10.

On to `COc1cc(OCc2ccccc2)ccc1CN1CCN(C(=O)Oc2ccc([N+](=O)[O-])cc2)CC1`, for which the IC50 is 90 nM on Monoglyceride lipase, 310 nM in assay [1], 930 nM in assay [2] and 420 nM in assay [3].

On to `CN(CCC(c1ccccc1)c1ccccc1)C(=O)Oc1ccc([N+](=O)[O-])cc1`, for which the IC50 (against Monoglyceride lipase; in assay [1]; in assay [2]) was above 50000 nM each time.

On to `O=C(Oc1ccc([N+](=O)[O-])cc1)N1CCN(C2c3ccccc3Oc3ccccc32)CC1`, for which the IC50 on Monoglyceride lipase stood at 6120 nM; in assay [1] it was 2120 nM; in assay [2], 9000 nM. Besides, the Ratio IC50 in the assay listed under Mus musculus was 2.

For `COc1ccccc1C(O)(c1ccccc1OC)C1CCN(C(=O)Oc2ccc([N+](=O)[O-])cc2)CC1`, the results for the IC50 (against Monoglyceride lipase; in assay [1]; in assay [2]) were 510 nM, 1100 nM and 15100 nM, respectively.

Consider `O=C(Oc1ccc([N+](=O)[O-])cc1)N1CCC(C(O)(c2ccccc2)c2ccccc2)CC1`, for which the half-maximal inhibitory concentration (IC50) at Monoglyceride lipase is 690 nM; in assay [1], 1100 nM; in assay [2] it was 4340 nM. Moreover, the Ratio IC50 in the assay filed under Mus musculus was 6.

Turning to `O=C(Oc1ccc([N+](=O)[O-])cc1)N1CCN(Cc2ccc(-c3ccccc3)cc2)CC1`, the 50% inhibitory concentration (IC50) against Monoglyceride lipase turned out to be 15 nM; in assay [1] it was 1650 nM; in assay [2] it was 4600 nM; in assay [3] it was 4270 nM.

For `O=C(Oc1ccc([N+](=O)[O-])cc1)N1CCN(Cc2ccc3ccccc3n2)CC1`, the IC50 on Monoglyceride lipase turned out to be 80 nM; in assay [1] it was 490 nM; in assay [2] it was 1040 nM; in assay [3] it was 910 nM.

The record behind these values is ChEMBL document CHEMBL1156908, “Characterization of tunable piperidine and piperazine carbamates as inhibitors of endocannabinoid hydrolases” (J Med Chem, 2010).
